{"source": "paper PMC3556183", "about": "(Journal of neuroendocrinology, 2013)", "key": {"[1]": {"system": "pituitary and ovary cell membranes", "assay": "Preliminary binding of phoenixin-20 to pituitary and ovary cell membranes", "parameters": "species or system rat", "conditions": "data not shown; for displacement of phoenixin-20 binding: pituitary and ovary cell membranes, female rat donors"}, "[2]": {"system": "dispersed, primary rat pituitary cultures", "assay": "Static incubation of dispersed anterior pituitary cells, hormone release", "assay_type": "cell-based", "conditions": "for GnRH-stimulated LH release: female pituitary cultures, overnight (24-hour) pretreatment, then GnRH for one hour, Figure 3A and B", "in_short": "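Rat anterior pituitary cells were trypsin-dispersed and cultured 48 h in tubes (MEM, 10% horse serum, 37°C). Cultures were pretreated 24 h with medium or peptide fragments. Medium was replaced by M199 with 0.1% BSA, 2×10⁻⁵ M bacitracin and 20 mM HEPES, with the same pretreatment. Cells were incubated 30 or 60 min at 37°C ± GnRH, and the incubation was ended by centrifugation. LH was measured by RIA (RP-3 standards) as mean ± SEM.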"}, "GnRH receptor [3]": {"system": "GnRH receptor", "assay": "RT-PCR of GnRH receptor mRNA in dispersed primary pituitary cell cultures", "assay_type": "cell-based, rat", "in_short": "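Dispersed primary rat anterior pituitary cultures were pretreated overnight with the peptide: male cultures with or without GnRH, female cultures without GnRH. RNA was extracted and reverse-transcribed with oligo d(T) and MMLV RT. SYBR Green real-time PCR was run with primer efficiencies >85%. Changes were calculated by delta delta Ct, normalised to HPRT-1, and compared by t test.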"}, "[4]": {"system": "Antibodies used in the EIA", "assay": "Cross-reactivity of the antibodies used in the phoenixin EIA", "assay_type": "binding"}, "[5]": {"system": "dispersed pituitary cells from random cycle, female donors", "assay": "Dynamic", "assay_type": "cell-based, rat", "conditions": "1000nM phoenixin-20 for 24 hours", "in_short": "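Rat anterior pituitary cells from random-cycle females, trypsin-dispersed (0.1%), cultured 48 h at 37°C in MEM with 10% horse serum. Pretreated 24 h with medium or 1000nM amidated 20-residue peptide, resuspended in M199/0.1% BSA/bacitracin/20 mM HEPES; ~2 million cells perifused on Bio-Gel P2 columns (0.05 ml/min). Peptide present throughout. 5-min fractions: basal, 10 nM GnRH 50 min, medium 50 min, 60 mM KCl 10 min, medium 40 min. LH by RIA (RP-3 standards); mean ± SEM.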"}, "PNX antiserum": {"system": "PNX antiserum", "conditions": "rabbit polyclonal antiserum; ref Phoenix Pharmaceuticals, Inc; cited from earlier work"}, "male pituitary cells": {"system": "male pituitary cells", "assay": "LH release from similarly prepared male pituitary cells", "assay_type": "cell-based, rat", "conditions": "Supplemental Figure 2"}, "cFos": {"system": "cFos", "assay": "RT-PCR of cFos message in alphaT3-1 gonadotroph cells", "assay_type": "cell-based, mouse", "conditions": "alphaT3-1 cells; not shown"}, "GnRH receptor [6]": {"system": "GnRH receptor", "assay": "RT-PCR of GnRH receptor message in alphaT3-1 gonadotroph cells", "assay_type": "cell-based, mouse", "conditions": "alphaT3-1 cells; normalized to GAPDH; Figure 3E", "in_short": "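Mouse αT3-1 gonadotroph cells were exposed to the peptide. RNA was reverse-transcribed using oligo d(T) and MMLV reverse transcriptase. GnRH receptor message was quantified by SYBR Green real-time PCR with primer efficiencies >85%, using the delta delta Ct method with GAPDH normalisation. Groups were compared by t test.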"}}, "note": "Ends that are not written are not given here."}
{"substance": "gonadotropin releasing hormone [gonadotropin-releasing hormone]", "values": [{"measurement": "displacement of phoenixin-20 binding", "setting": "[1]", "result": "not displaced"}]}
{"substance": "phoenixin", "values": [{"measurement": "basal release of LH, ACTH, prolactin, growth hormone, or TSH", "setting": "[2]; dispersed, primary rat pituitary cultures, data not shown", "result": "did not alter"}, {"measurement": "GnRH receptor messenger RNA", "setting": "GnRH receptor [3]; dispersed pituitary cultures pretreated with phoenixin, medium alone, Figure 3D", "result": "increased"}, {"measurement": "GnRH receptor expression in the absence of GnRH", "setting": "GnRH receptor [3]; primary pituitary cell cultures from female donors, Figure 3G", "result": "significantly increased"}]}
{"substance": "urocortin (DNPSLSIDLTFHLLRTLLELARTQSQRERAEQNRIIFDSV; ends and bridges not checked; UniProt P55089 83-122, looked up)", "values": [{"measurement": "displacement of phoenixin-20 binding", "setting": "[1]", "result": "not displaced"}]}
{"substance": "phoenixin-20: 20 amino acid amidated form of phoenixin (AGIVQEDVQPPGLKVWSDPF-NH2; UniProt C0HLM6 47-66, looked up)", "values": [{"measurement": "GnRH-stimulated LH release", "setting": "[2]", "result": "potentiated"}, {"measurement": "ability of GnRH to upregulate the expression of GnRH receptor", "setting": "GnRH receptor [3]; dispersed male anterior pituitary cell cultures, overnight pretreatment, Figure 3D", "result": "potentiated"}, {"measurement": "specific binding to pituitary and ovary cell membranes", "setting": "[1]; tissues from female rat donors, preliminary experiments", "result": "bound specifically"}, {"measurement": "cross-reaction with the antibodies used in the EIA", "setting": "[4]", "result": 100, "unit": "%"}, {"measurement": "LH release when GnRH was included in the perifusate", "setting": "[5]; 10 nM GnRH, Figure 3C", "result": "significantly enhanced"}, {"measurement": "basal LH release during perifusion", "setting": "[5]; then perifusion columns, no GnRH", "result": "did not alter"}, {"measurement": "cross-reactivity with PNX antiserum in radioimmunoassay", "setting": "PNX antiserum", "result": 100, "unit": "%"}, {"measurement": "LH release compared to medium alone", "setting": "male pituitary cells", "result": "no differences"}, {"measurement": "cFos message", "setting": "cFos", "result": "failed to attain significance"}, {"measurement": "GnRH receptor message", "setting": "GnRH receptor [6]", "result": "increase"}]}
{"substance": "angiotensin II (DRVYIHPF; Angiotensin-2; UniProt P01019 25-32, looked up) [reference compound]", "values": [{"measurement": "cross-reaction with the antibodies used in the EIA", "setting": "[4]", "result": 0, "unit": "%"}]}
{"substance": "DVQPPGLKVWSDPF-NH2 [phoenixin-14]", "values": [{"measurement": "GnRH-stimulated LH release", "setting": "[2]", "result": "potentiated"}, {"measurement": "cross-reaction with the antibodies used in the EIA", "setting": "[4]", "result": 100, "unit": "%"}, {"measurement": "cross-reactivity with PNX antiserum in radioimmunoassay", "setting": "PNX antiserum", "result": 100, "unit": "%"}]}
